Laboratory results: ChEMBL document CHEMBL5303300, “EUbOPEN Chemogenomics Library - Multiplex” (2023)
Values joined by “and” are separate entries in the source; they are usually repeats but may differ in a detail not shown here. Equal entries are not always repeated.

Tested on: Fibroblast
Assay: Multiplex assay against human fibroblast
Assay type: toxicity, cell-based
Details: number of replicates 2
In short: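 At seeding, live cells were stained with Hoechst33342, BioTracker Green Microtubule Cytoskeleton Dye, MitoTracker Red and Annexin V Alexa Fluor 680. After compound addition they were imaged on a CQ1 microscope at 37°C and 5% CO2, and CellPathfinder machine-learning gating sorted them into Hoechst high-intensity objects or normal cells, with normal cells further split into healthy, pyknosed or fragmented nuclei and pyknosed cells into mitotic or apoptotic. Tubulin, mitochondrial-mass and membrane-permeability phenotypes are given as per cents of cells with healthy nuclei.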

[1] = 12 h, 1 µM, compound concentration 1 uM
[2] = 12 h, 10 µM, compound concentration 10 uM
[3] = 24 h, 1 µM, compound concentration 1 uM
[4] = 24 h, 10 µM, compound concentration 10 uM
[5] = 48 h, 1 µM, compound concentration 1 uM
[6] = 48 h, 10 µM, compound concentration 10 uM

In the case of CCc1cnn2c(NCc3ccc[n+]([O-])c3)cc(N3CCCCC3CCO)nc12 (stereo unspecified), the “Population Apoptotic (%)” value [1] is reported as 35% and 55%, the “Population Fragmented Nuclei (%)” value [1] is reported as 7% and 13% and the “Population Healthy Nuclei (%)” value [1] is reported as 73% and 62%. For the same compound, the “Population Hoechst High Intensity Objects (%)” value [1] was 0%, the “Population Membrane Permeable-Phenotype (%)” value [1] was 3% and 4% and the “Population Mitochondria Different-Phenotype (%)” value [1] was 1% and 0%. The “Population Mitotic Cells (%)” value [1] was 65% and 44%, the “Population Normal (%)” value [1] was 100% and the “Population Pyknosed Nuclei (%)” value [1] was 19% and 23%. For the same compound, the “Population Tubulin-Different-Phenotype (%)” value [1] was 13% and 9%, the “Total Cell Count” value [1] was 209 and 219 and the “Population Apoptotic (%)” value [2] was 42% and 55%. For the same compound, the “Population Fragmented Nuclei (%)” value [2] was 6% and 7%, the “Population Healthy Nuclei (%)” value [2] was 75% and the “Population Hoechst High Intensity Objects (%)” value [2] was 0%. The “Population Membrane Permeable-Phenotype (%)” value [2] was 5% and 7%, the “Population Mitochondria Different-Phenotype (%)” value [2] was 2% and 3% and the “Population Mitotic Cells (%)” value [2] was 57% and 44%. For the same compound, the “Population Normal (%)” value [2] was 99% and 100%, the “Population Pyknosed Nuclei (%)” value [2] was 17% and 16% and the “Population Tubulin-Different-Phenotype (%)” value [2] was 31% and 26%. For the same compound, the “Total Cell Count” value [2] was 191 and 174, the “Population Apoptotic (%)” value [3] was 59% and 63% and the “Population Fragmented Nuclei (%)” value [3] was 9% and 13%. The “Population Healthy Nuclei (%)” value [3] was 68% and 67%, the “Population Hoechst High Intensity Objects (%)” value [3] was 0% and the “Population Membrane Permeable-Phenotype (%)” value [3] was 7% and 3%. For the same compound, the “Population Mitochondria Different-Phenotype (%)” value [3] was 2% and 0%, the “Population Mitotic Cells (%)” value [3] was 40% and 36% and the “Population Normal (%)” value [3] was 100%. The “Population Pyknosed Nuclei (%)” value [3] was 22% and 19%, the “Population Tubulin-Different-Phenotype (%)” value [3] was 18% and 10% and the “Total Cell Count” value [3] was 188 and 213. The “Population Apoptotic (%)” value [4] was 68% and 52%, the “Population Fragmented Nuclei (%)” value [4] was 8% and 9% and the “Population Healthy Nuclei (%)” value [4] was 77% and 75%. The “Population Hoechst High Intensity Objects (%)” value [4] was 0%, the “Population Membrane Permeable-Phenotype (%)” value [4] was 10% and 4% and the “Population Mitochondria Different-Phenotype (%)” value [4] was 2% and 6%. The “Population Mitotic Cells (%)” value [4] was 32% and 48%, the “Population Normal (%)” value [4] was 100% and the “Population Pyknosed Nuclei (%)” value [4] was 13% and 15%. For the same compound, the “Population Tubulin-Different-Phenotype (%)” value [4] was 43% and 38%, the “Total Cell Count” value [4] was 181 and 162 and the “Population Apoptotic (%)” value [5] was 65% and 64%. The “Population Fragmented Nuclei (%)” value [5] was 9% and 12%, the “Population Healthy Nuclei (%)” value [5] was 55% and 61% and the “Population Hoechst High Intensity Objects (%)” value [5] was 0%. For the same compound, the “Population Membrane Permeable-Phenotype (%)” value [5] was 8% and 9%, the “Population Mitochondria Different-Phenotype (%)” value [5] was 0% and 3% and the “Population Mitotic Cells (%)” value [5] was 34% and 35%. The “Population Normal (%)” value [5] was 100% and 99%, the “Population Pyknosed Nuclei (%)” value [5] was 35% and 26% and the “Population Tubulin-Different-Phenotype (%)” value [5] was 15% and 17%. The “Total Cell Count” value [5] was 188 and 216, the “Population Apoptotic (%)” value [6] was 73% and 63% and the “Population Fragmented Nuclei (%)” value [6] was 11% and 6%. For the same compound, the “Population Healthy Nuclei (%)” value [6] was 63%, the “Population Hoechst High Intensity Objects (%)” value [6] was 0% and the “Population Membrane Permeable-Phenotype (%)” value [6] was 14% and 20%. The “Population Mitochondria Different-Phenotype (%)” value [6] was 1% and 4%, the “Population Mitotic Cells (%)” value [6] was 26% and 36% and the “Population Normal (%)” value [6] was 100% and 99%. For the same compound, the “Population Pyknosed Nuclei (%)” value [6] was 25% and 29%, the “Population Tubulin-Different-Phenotype (%)” value [6] was 43% and 41% and the “Total Cell Count” value [6] was 179 and 149.
CS(=O)(=O)c1ccc(C(=O)Nc2cccc(COc3ccc(Br)cc3CN[C@H]3CCC[C@@H]3O)c2)c(Cl)c1.O=CO was tested, and the “Population Apoptotic (%)” value [1] was 24% and 46%, the “Population Healthy Nuclei (%)” value [1] was 71% and 64% and the “Population Hoechst High Intensity Objects (%)” value [1] was 0%. The “Population Mitotic Cells (%)” value [1] was 75% and 53%, the “Population Normal (%)” value [1] was 99% and 100% and the “Population Pyknosed Nuclei (%)” value [1] was 20%. The “Total Cell Count” value [1] was 223 and 167, the “Population Apoptotic (%)” value [2] was 52% and 50% and the “Population Healthy Nuclei (%)” value [2] was 43% and 57%. For the same compound, the “Population Hoechst High Intensity Objects (%)” value [2] was 1% and 0%, the “Population Mitotic Cells (%)” value [2] was 47% and 50% and the “Population Normal (%)” value [2] was 98% and 99%. The “Population Pyknosed Nuclei (%)” value [2] was 42%, the “Total Cell Count” value [2] was 187 and 221 and the “Population Apoptotic (%)” value [3] was 44% and 73%. For the same compound, the “Population Healthy Nuclei (%)” value [3] was 68% and 59%, the “Population Hoechst High Intensity Objects (%)” value [3] was 0% and the “Population Normal (%)” value [3] was 100%. For the same compound, the “Total Cell Count” value [3] was 219 and 171, the “Population Apoptotic (%)” value [4] was 62% and 72% and the “Population Healthy Nuclei (%)” value [4] was 58% and 51%. The “Population Hoechst High Intensity Objects (%)” value [4] was 0%, the “Population Mitotic Cells (%)” value [4] was 37% and 27% and the “Population Normal (%)” value [4] was 99% and 97%. For the same compound, the “Population Pyknosed Nuclei (%)” value [4] was 32%, the “Total Cell Count” value [4] was 202 and 182 and the “Population Apoptotic (%)” value [5] was 75% and 70%. For the same compound, the “Population Healthy Nuclei (%)” value [5] was 70% and 68%, the “Population Hoechst High Intensity Objects (%)” value [5] was 0% and the “Population Mitotic Cells (%)” value [5] was 24% and 29%. The “Population Normal (%)” value [5] was 99% and 100%, the “Population Pyknosed Nuclei (%)” value [5] was 20% and the “Total Cell Count” value [5] was 218 and 154. For the same compound, the “Population Apoptotic (%)” value [6] was 87% and 86%, the “Population Healthy Nuclei (%)” value [6] was 71% and 55% and the “Population Hoechst High Intensity Objects (%)” value [6] was 0% and 1%. For the same compound, the “Population Normal (%)” value [6] was 99% and 98%, the “Population Pyknosed Nuclei (%)” value [6] was 20% and the “Total Cell Count” value [6] was 197 and 190.
In the case of CCn1c(-c2nonc2N)nc2cncc(C(=O)N3CC[C@H](N)C3)c21.Cl, the “Population Apoptotic (%)” value [1] is reported as 33% and 45%, the “Population Fragmented Nuclei (%)” value [1] is reported as 6% and 11% and the “Population Healthy Nuclei (%)” value [1] is reported as 73% and 74%. The “Population Hoechst High Intensity Objects (%)” value [1] was 0%, the “Population Membrane Permeable-Phenotype (%)” value [1] was 6% and 1% and the “Population Mitochondria Different-Phenotype (%)” value [1] was 0% and 1%. The “Population Mitotic Cells (%)” value [1] was 66% and 54%, the “Population Normal (%)” value [1] was 100% and the “Population Pyknosed Nuclei (%)” value [1] was 19% and 13%. For the same compound, the “Population Tubulin-Different-Phenotype (%)” value [1] was 2% and 4%, the “Total Cell Count” value [1] was 202 and 240 and the “Population Apoptotic (%)” value [2] was 9% and 19%. The “Population Fragmented Nuclei (%)” value [2] was 6% and 12%, the “Population Healthy Nuclei (%)” value [2] was 65% and 67% and the “Population Hoechst High Intensity Objects (%)” value [2] was 0%. For the same compound, the “Population Membrane Permeable-Phenotype (%)” value [2] was 3% and 1%, the “Population Mitochondria Different-Phenotype (%)” value [2] was 1% and 2% and the “Population Mitotic Cells (%)” value [2] was 90% and 80%. The “Population Normal (%)” value [2] was 99% and 100%, the “Population Pyknosed Nuclei (%)” value [2] was 28% and 20% and the “Population Tubulin-Different-Phenotype (%)” value [2] was 11% and 6%. For the same compound, the “Total Cell Count” value [2] was 196 and 295, the “Population Apoptotic (%)” value [3] was 50% and 69% and the “Population Fragmented Nuclei (%)” value [3] was 4% and 10%. The “Population Healthy Nuclei (%)” value [3] was 83% and 78%, the “Population Hoechst High Intensity Objects (%)” value [3] was 0% and the “Population Membrane Permeable-Phenotype (%)” value [3] was 4% and 2%. The “Population Mitochondria Different-Phenotype (%)” value [3] was 0%, the “Population Mitotic Cells (%)” value [3] was 50% and 30% and the “Population Normal (%)” value [3] was 100%. The “Population Pyknosed Nuclei (%)” value [3] was 11%, the “Population Tubulin-Different-Phenotype (%)” value [3] was 2% and 5% and the “Total Cell Count” value [3] was 191 and 224. The “Population Apoptotic (%)” value [4] was 23%, the “Population Fragmented Nuclei (%)” value [4] was 8% and 10% and the “Population Healthy Nuclei (%)” value [4] was 76% and 77%. The “Population Hoechst High Intensity Objects (%)” value [4] was 0%, the “Population Membrane Permeable-Phenotype (%)” value [4] was 2% and 0% and the “Population Mitochondria Different-Phenotype (%)” value [4] was 4% and 2%. For the same compound, the “Population Mitotic Cells (%)” value [4] was 76%, the “Population Normal (%)” value [4] was 100% and the “Population Pyknosed Nuclei (%)” value [4] was 15% and 11%. The “Population Tubulin-Different-Phenotype (%)” value [4] was 10% and 3%, the “Total Cell Count” value [4] was 196 and 266 and the “Population Apoptotic (%)” value [5] was 86% and 66%. For the same compound, the “Population Fragmented Nuclei (%)” value [5] was 6% and 10%, the “Population Healthy Nuclei (%)” value [5] was 85% and the “Population Hoechst High Intensity Objects (%)” value [5] was 0%. The “Population Membrane Permeable-Phenotype (%)” value [5] was 3% and 2%, the “Population Mitochondria Different-Phenotype (%)” value [5] was 0% and the “Population Mitotic Cells (%)” value [5] was 13% and 33%. For the same compound, the “Population Normal (%)” value [5] was 100%, the “Population Pyknosed Nuclei (%)” value [5] was 7% and 4% and the “Population Tubulin-Different-Phenotype (%)” value [5] was 1% and 3%. The “Total Cell Count” value [5] was 196 and 220, the “Population Apoptotic (%)” value [6] was 57% and 69% and the “Population Fragmented Nuclei (%)” value [6] was 11% and 9%. The “Population Healthy Nuclei (%)” value [6] was 72% and 80%, the “Population Hoechst High Intensity Objects (%)” value [6] was 0% and the “Population Membrane Permeable-Phenotype (%)” value [6] was 2% and 1%. For the same compound, the “Population Mitochondria Different-Phenotype (%)” value [6] was 0%, the “Population Mitotic Cells (%)” value [6] was 42% and 30% and the “Population Normal (%)” value [6] was 100% and 99%. For the same compound, the “Population Pyknosed Nuclei (%)” value [6] was 15% and 9%, the “Population Tubulin-Different-Phenotype (%)” value [6] was 2% and 3% and the “Total Cell Count” value [6] was 184 and 264.
